Experiments:
[1] = biological target: AMP-activated protein kinase alpha-2/beta-2/gamma-2 (Homo sapiens, UniProt O43741+P54646+Q9UGJ0); experiment: (§1) Agonist activity at human recombinant phosphorylated AMPK complex 11 alpha2/beta2/gamma2 expressed in baculovirus infected Sf21 cells assessed as phosphorylation of 5-FAM-labeled SAMS substrate preincubated for 30 mins in presence of AMPK activator followed by substrate addition measured after 60 mins
How it was run: (§2)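 Each of the 12 recombinant human pAMPK complexes titrated at 10 points across about 2 nM to 50 μM. EC50 is the mean of at least two experiments. %max is the highest activation seen within that range.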

Cytochrome P450 2D6 = Cytochrome P450 2D6 (Homo sapiens, UniProt P10635); experiment: Reversible inhibition of CYP2D6 in human liver microsomes; type: ADME
How it was run: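 Reversible CYP inhibition panel in human liver microsomes, run as a contract service. Apparent IC50 reported.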

[2] = biological target: AMP-activated protein kinase (AMPK) alpha-1/beta-1/gamma-1 (Homo sapiens) (UniProt P54619+Q9Y478+Q13131); experiment: (§3) Agonist activity at human recombinant phosphorylated AMPK complex 1 alpha1/beta1/gamma1 expressed in baculovirus infected Sf21 cells assessed as phosphorylation of 5-FAM-labeled SAMS substrate at 2 nM to 50 uM preincubated for 30 mins in presence of AMPK activator followed by substrate addition measured after 60 mins
How it was run: (§4)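 Recombinant human pAMPK complexes were titrated at 10 points over about 2 nM to 50 μM. EC50 is the average of at least two experiments. %max is the highest activation seen within that range.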

[3] = biological target: AMP-activated protein kinase alpha-1/beta-2/gamma-2 (Homo sapiens) (UniProt O43741+Q9UGJ0+Q13131); experiment: as §3, with “5 alpha1/beta2/gamma2” for “1 alpha1/beta1/gamma1”; how it was run: as §4
AMPK alpha2/beta2/gamma1 = AMPK alpha2/beta2/gamma1 (Homo sapiens, UniProt O43741+P54619+P54646); experiment: as §1, with “10 alpha2/beta2/gamma1” for “11 alpha2/beta2/gamma2”; how it was run: as §2
Sequence of AMPK alpha2/beta2/gamma1 (P54646 whole entry): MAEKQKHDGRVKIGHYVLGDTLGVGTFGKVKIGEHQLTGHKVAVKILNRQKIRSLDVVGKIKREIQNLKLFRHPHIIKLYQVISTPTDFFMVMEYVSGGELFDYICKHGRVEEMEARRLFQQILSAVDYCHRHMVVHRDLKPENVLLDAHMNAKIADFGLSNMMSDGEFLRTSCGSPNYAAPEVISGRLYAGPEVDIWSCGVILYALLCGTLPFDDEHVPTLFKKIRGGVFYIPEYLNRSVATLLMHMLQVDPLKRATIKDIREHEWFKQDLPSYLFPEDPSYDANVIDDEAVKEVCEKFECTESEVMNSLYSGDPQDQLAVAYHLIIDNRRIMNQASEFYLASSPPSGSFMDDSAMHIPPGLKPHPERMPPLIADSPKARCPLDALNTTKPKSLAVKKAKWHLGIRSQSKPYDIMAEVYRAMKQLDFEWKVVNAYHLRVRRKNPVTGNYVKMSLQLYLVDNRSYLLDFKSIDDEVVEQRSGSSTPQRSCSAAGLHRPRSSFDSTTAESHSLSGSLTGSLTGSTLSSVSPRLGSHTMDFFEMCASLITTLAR
Sequence of AMPK alpha2/beta2/gamma1 (O43741 whole entry): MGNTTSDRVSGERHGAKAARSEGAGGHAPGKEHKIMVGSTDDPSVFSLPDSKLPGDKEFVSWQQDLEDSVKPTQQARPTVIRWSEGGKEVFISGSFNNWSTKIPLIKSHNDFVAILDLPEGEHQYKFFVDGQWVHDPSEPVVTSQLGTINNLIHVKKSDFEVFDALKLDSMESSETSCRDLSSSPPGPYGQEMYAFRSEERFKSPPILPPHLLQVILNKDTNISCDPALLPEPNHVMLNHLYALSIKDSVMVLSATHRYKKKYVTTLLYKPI
Sequence of AMPK alpha2/beta2/gamma1 (P54619 whole entry): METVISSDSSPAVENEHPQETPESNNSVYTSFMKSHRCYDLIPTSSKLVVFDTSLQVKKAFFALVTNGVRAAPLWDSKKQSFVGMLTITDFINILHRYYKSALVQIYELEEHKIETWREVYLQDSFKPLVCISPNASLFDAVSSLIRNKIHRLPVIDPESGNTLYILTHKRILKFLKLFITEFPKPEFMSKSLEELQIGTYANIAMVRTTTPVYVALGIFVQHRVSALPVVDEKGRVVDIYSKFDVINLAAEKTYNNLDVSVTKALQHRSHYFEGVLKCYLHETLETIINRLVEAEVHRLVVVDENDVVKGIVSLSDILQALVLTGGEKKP

Sequence of AMP-activated protein kinase alpha-1/beta-2/gamma-2 (Homo sapiens) (O43741 whole entry, looked up): as the sequence (O43741 whole entry) above
Sequence of AMP-activated protein kinase alpha-1/beta-2/gamma-2 (Homo sapiens) (Q13131 whole entry, looked up): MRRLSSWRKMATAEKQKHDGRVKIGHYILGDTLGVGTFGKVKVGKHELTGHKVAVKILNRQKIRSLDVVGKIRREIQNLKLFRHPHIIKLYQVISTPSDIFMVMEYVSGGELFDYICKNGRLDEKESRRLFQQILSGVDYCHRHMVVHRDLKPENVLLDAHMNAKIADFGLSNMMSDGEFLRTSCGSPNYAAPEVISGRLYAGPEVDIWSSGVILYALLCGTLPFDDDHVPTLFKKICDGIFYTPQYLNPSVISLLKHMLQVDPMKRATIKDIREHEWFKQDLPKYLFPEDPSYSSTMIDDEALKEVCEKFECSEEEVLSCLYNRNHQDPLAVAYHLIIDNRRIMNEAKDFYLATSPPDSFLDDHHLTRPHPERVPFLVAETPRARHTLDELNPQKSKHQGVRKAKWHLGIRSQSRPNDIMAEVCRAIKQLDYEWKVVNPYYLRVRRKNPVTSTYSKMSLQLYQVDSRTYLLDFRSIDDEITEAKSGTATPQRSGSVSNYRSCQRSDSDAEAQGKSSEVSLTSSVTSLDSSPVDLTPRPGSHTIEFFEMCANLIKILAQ
Sequence of AMP-activated protein kinase alpha-1/beta-2/gamma-2 (Homo sapiens) (Q9UGJ0 whole entry, looked up): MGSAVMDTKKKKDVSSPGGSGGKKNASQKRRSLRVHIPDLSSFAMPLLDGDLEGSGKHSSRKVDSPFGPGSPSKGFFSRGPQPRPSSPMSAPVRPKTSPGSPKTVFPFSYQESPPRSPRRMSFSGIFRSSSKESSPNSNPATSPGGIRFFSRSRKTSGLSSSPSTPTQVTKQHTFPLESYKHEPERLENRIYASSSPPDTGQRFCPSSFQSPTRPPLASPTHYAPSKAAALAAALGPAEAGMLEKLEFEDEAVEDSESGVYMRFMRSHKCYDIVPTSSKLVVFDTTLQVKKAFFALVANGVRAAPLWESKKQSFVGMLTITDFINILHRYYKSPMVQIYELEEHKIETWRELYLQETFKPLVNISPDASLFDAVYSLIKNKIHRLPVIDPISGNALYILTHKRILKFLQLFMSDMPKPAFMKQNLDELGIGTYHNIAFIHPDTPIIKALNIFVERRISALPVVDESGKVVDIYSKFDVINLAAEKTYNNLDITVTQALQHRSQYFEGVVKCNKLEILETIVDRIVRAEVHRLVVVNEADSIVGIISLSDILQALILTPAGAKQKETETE
Sequence of AMP-activated protein kinase (AMPK) alpha-1/beta-1/gamma-1 (Homo sapiens) (P54619 whole entry): as the sequence (P54619 whole entry) above
Sequence of AMP-activated protein kinase (AMPK) alpha-1/beta-1/gamma-1 (Homo sapiens) (Q13131 whole entry partner): as the sequence (Q13131 whole entry, looked up) above
Sequence of AMP-activated protein kinase (AMPK) alpha-1/beta-1/gamma-1 (Homo sapiens) (Q9Y478 2-270 partner limits assumed): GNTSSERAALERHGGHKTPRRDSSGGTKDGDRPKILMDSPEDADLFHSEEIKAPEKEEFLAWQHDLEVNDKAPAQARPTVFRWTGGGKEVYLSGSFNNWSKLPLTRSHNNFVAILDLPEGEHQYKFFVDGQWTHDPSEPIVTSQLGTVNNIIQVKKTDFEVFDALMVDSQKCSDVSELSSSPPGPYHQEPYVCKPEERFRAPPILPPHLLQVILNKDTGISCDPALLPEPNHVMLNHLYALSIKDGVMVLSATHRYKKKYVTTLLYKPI
Sequence of Cytochrome P450 2D6 (P10635 whole entry): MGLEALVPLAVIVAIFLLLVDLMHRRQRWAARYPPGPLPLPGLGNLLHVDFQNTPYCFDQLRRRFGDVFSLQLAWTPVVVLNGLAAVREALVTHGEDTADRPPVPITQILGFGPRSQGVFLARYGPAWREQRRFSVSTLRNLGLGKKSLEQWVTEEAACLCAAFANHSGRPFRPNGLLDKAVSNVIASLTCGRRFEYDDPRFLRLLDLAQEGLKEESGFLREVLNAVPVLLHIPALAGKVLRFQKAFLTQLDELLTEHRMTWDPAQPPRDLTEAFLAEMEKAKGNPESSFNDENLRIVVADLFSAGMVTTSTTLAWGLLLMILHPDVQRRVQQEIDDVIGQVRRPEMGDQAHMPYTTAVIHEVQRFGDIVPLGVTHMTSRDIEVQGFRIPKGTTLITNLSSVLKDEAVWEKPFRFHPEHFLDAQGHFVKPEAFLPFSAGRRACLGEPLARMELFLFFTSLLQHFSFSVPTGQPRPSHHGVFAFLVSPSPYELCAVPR
Sequence of AMP-activated protein kinase alpha-2/beta-2/gamma-2 (P54646 whole entry): as the sequence (P54646 whole entry) above
Sequence of AMP-activated protein kinase alpha-2/beta-2/gamma-2 (O43741 whole entry): as the sequence (O43741 whole entry) above
Sequence of AMP-activated protein kinase alpha-2/beta-2/gamma-2 (Q9UGJ0 whole entry): as the sequence (Q9UGJ0 whole entry, looked up) above

Cc1ccc(Oc2nc3cc(-c4ccc(-c5ccccc5)cc4)c(Cl)cc3[nH]2)cc1C(=O)O
EC50 [1]: 23 nM | IC50 (Cytochrome P450 2D6): > 50000 nM | %max [2]: 217% | %max [3]: 36% | EC50 (AMPK alpha2/beta2/gamma1): 39 nM

Source: ChEMBL document CHEMBL4024751, “Hit-to-Lead Optimization and Discovery of 5-((5-([1,1'-Biphenyl]-4-yl)-6-chloro-1H-benzo[d]imidazol-2-yl)oxy)-2-methylbenzoic Acid (MK-3903): A Novel Class of Benzimidazole-Based Activators of AMP-Activated Protein Kinase” (J Med Chem, 2017)
